Compound activity (PubChem BioAssay)
Tb MetRS inh – Trypanosoma brucei MetRS inhibition; purified T. brucei MetRS, ATP depletion, Kinase-Glo luminescence; inhibition, % at 11.9 µM; 0.4% of 360,000 active; AID 624268;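 active = inhibition above a per-plate cutoff of the control wells' mean inhibition plus 3 SD, cut at about 5.5% in these data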;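 also: 0% = DMSO wells median and 100% = median of wells with control inhibitor compound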
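System: purified T. brucei MetRS enzyme / Detection: Kinase-Glo luciferase luminescence reporting remaining unconsumed ATP / Medium: HEPES buffer with MgCl2, KCl, DTT, spermine, BSA, pyrophosphatase / Replication: singlicate, one well per compound / Evaluation: percent inhibition relative to median high and low control wells / Schedule: 2 h aminoacylation at 25 °C after 15 min preincubation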
AHR act – activates the human aryl hydrocarbon receptor | 2.5% of 320,000 active | AHR-responsive luciferase reporter cells, luminescence | activation, % at 5 µM | P35869 | AID 2796; in the data active = activation above about 47%;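 also: 0% = vehicle wells and 100% = reference agonist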
bovine MsrA act – activates bovine MsrA enzyme. purified bovine MsrA, absorbance read-out. 0.3% of 360,000 active. activation, % at 10.6 µM. AID 602163; in the data active = activation above about 7.5%;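 also: 0% = vehicle and 100% = reference activator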
m5-HT2A agonist – mouse HTR2A agonism via beta-arrestin recruitment; P35363; CHO-K1 mHTR2A beta-arrestin complementation, luminescence; percent of 30 µM serotonin response; activation, % at 7.6 µM; 0.66% of 360,000 active; AID 624169;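 active = activation above a run cutoff, the mean activation of all tested compounds plus 3 SD, cut at about 14% in these data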;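 also: 0% = plate median of compound wells and 100% = 30 µM serotonin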
Target sequence (P35363 whole entry, looked up): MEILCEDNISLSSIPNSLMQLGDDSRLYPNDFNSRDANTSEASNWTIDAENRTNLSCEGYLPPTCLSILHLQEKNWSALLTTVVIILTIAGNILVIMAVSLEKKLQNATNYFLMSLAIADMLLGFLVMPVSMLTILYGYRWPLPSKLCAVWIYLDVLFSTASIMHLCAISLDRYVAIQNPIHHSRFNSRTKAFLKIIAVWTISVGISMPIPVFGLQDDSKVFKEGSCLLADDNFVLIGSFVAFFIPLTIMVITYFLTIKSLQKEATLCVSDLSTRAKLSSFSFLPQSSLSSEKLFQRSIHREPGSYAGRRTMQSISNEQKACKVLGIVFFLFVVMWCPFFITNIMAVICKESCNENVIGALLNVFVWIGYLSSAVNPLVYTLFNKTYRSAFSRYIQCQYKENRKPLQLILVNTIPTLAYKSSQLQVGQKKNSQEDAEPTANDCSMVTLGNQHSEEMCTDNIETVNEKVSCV
MsrA inhibitor – inhibits bovine methionine sulfoxide reductase A; 0.75% of 360,000 active; AID 651718; purified bovine MsrA, absorbance read-out; inhibition, % at 15.5 µM; in the data active = inhibition above about 4.5%;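 also: 0% = vehicle wells with enzyme and 100% = reference inhibitor wells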
AI-2 QS modul – modulators of Vibrio harveyi AI-2 quorum sensing system; Vibrio harveyi JMH597 AI-2 luminescence/OD600 ratio, 9 h; stronger effect = lower value; strain lacks LuxN and CqsS sensors; 0 = neutral-control median; activity change, % at 7.5 µM; 0.4% of 300,000 active; AID 2094; in the data active = activity change below about -75%, passing the limit was not always enough;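 also: luminescence divided by OD600 gain over 9 h not by final OD600 alone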
OPRM1 ag – OPRM1 agonism in mouse HTR2A counterscreen; shares compounds with m5-HT2A agonist; U2OS OPRM1 beta-arrestin PathHunter, luminescence; DMSO 0%, DAMGO 9.3 µM 100%; activation, % at 9.3 µM; 5.3% of 2,300 active; AID 624380;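 active = mean activation above the mean of DMSO-only wells plus 3 SD, cut at about 0.5% in these data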
m5-HT2A ag conf – confirmation of mouse HTR2A serotonin receptor agonists | shares compounds with m5-HT2A agonist | CHO-K1 PathHunter beta-arrestin recruitment, luminescence; DMSO 0%, 30 µM serotonin 100% | activation, % at 7.6 µM | 19% of 2,300 active | AID 624381;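 active = mean activation across triplicates above the hit threshold derived in the original primary screen, cut at about 15% in these data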
Starred values were filed as active, the others as inactive. A selection: hits, their analogues and other compounds. The true share with any hit is near 4.4%.

Results for COc1cc(C2N(c3cccc(Cl)c3)C(=O)C3CCCN32)cc(OC)c1OC (centres undefined) ?
Tb MetRS inh: 2; AHR act: 5; bovine MsrA act: -5; m5-HT2A agonist: 21*; MsrA inhibitor: 0; AI-2 QS modul: 33; OPRM1 ag: -1; m5-HT2A ag conf: 1

How did CCc1ccc(NC(=O)c2ccc3ncsc3c2)cc1 do in these assays?
AI-2 QS modul: 10

What do the screens show for `O=Nc1c(O)n(Cc2cccc(C(F)(F)F)c2)c2ccccc12`?
Tb MetRS inh: -1; AHR act: 1; bovine MsrA act: -4; m5-HT2A agonist: 16*; MsrA inhibitor: 0; AI-2 QS modul: 21; OPRM1 ag: 0.7*; m5-HT2A ag conf: 3

What do the screens show for `O=C(Nc1ccc(F)cc1)Oc1ccc[nH]c1=O`?
Tb MetRS inh: 0; AHR act: 2; bovine MsrA act: -2; m5-HT2A agonist: 15*; MsrA inhibitor: 0; AI-2 QS modul: -8; OPRM1 ag: 0; m5-HT2A ag conf: -2

How did COc1cccc(/C=N/NC(=O)c2[nH]c(C)c(C(=O)N/N=C/c3cccc(OC)c3)c2C)c1 do in these assays?
Tb MetRS inh: 0; AHR act: 8; bovine MsrA act: -5; m5-HT2A agonist: -1; MsrA inhibitor: 3; AI-2 QS modul: 11

How did Cc1noc(C)c1S(=O)(=O)N1CCC(C(=O)N2CCC(N3CCCCC3)CC2)CC1 do in these assays?
Tb MetRS inh: 0; AHR act: 0; bovine MsrA act: -3; m5-HT2A agonist: 34*; MsrA inhibitor: -1; AI-2 QS modul: 16; OPRM1 ag: 0; m5-HT2A ag conf: -4

Results for CCOC(=O)[C@]12CCCC=C1N(Cc1cccc3ccccc13)C(=O)[C@H](CC(=O)N1CCC(c3ccccc3)CC1)C2 ?
Tb MetRS inh: 0; bovine MsrA act: -3; m5-HT2A agonist: 17*; MsrA inhibitor: 1; OPRM1 ag: -1; m5-HT2A ag conf: -2

How did COc1ccc(OC)c(/C=C2\Oc3cc(OCC(=O)N4CC(O)C[C@H]4C(=O)O)ccc3C2=O)c1 (some centres undefined) do in these assays?
Tb MetRS inh: -2; AHR act: 0; bovine MsrA act: -5; m5-HT2A agonist: 6; MsrA inhibitor: 4; AI-2 QS modul: 28

What do the screens show for `CCc1nc(Nc2cccc(O)c2)c2oc3ccccc3c2n1`?
Tb MetRS inh: 0; bovine MsrA act: -2; m5-HT2A agonist: -13; AI-2 QS modul: 34

What do the screens show for `COCCNC(=S)N/N=C(\C)c1ccc2cc(OC)ccc2c1`?
Tb MetRS inh: 1; AHR act: 27; bovine MsrA act: -4; m5-HT2A agonist: -1; MsrA inhibitor: 2; AI-2 QS modul: 23

What do the screens show for `Cc1cc(C)c(C#N)c(Nc2ccccc2)n1`?
Tb MetRS inh: 0; AHR act: 28; bovine MsrA act: -1; m5-HT2A agonist: 0; MsrA inhibitor: 4; AI-2 QS modul: 14

What do the screens show for `COc1ccc(NC(=O)CSc2nc3ccccc3c(=O)n2CCCN2CCCCC2)c(OC)c1`?
Tb MetRS inh: 0; AHR act: 2; bovine MsrA act: -1; m5-HT2A agonist: 42*; MsrA inhibitor: -1; AI-2 QS modul: 1; OPRM1 ag: 0; m5-HT2A ag conf: 18*

How did CC(C)(CC(=O)O)CC(=O)NCc1c(Cl)cccc1Sc1ccc(Cl)cc1 do in these assays?
Tb MetRS inh: 0; AHR act: -1; bovine MsrA act: -2; m5-HT2A agonist: 15*; MsrA inhibitor: 0; AI-2 QS modul: 28; OPRM1 ag: -1; m5-HT2A ag conf: -2

Results for COCCn1nnnc1C(c1cc2cc(C)ccc2[nH]c1=O)N1CCCCCC1 (centres undefined) ?
Tb MetRS inh: -1; AHR act: 9; bovine MsrA act: -9; m5-HT2A agonist: 2; AI-2 QS modul: 19

Results for O=C(Nc1nnc(C2CC2)s1)c1cccc(S(=O)(=O)N2CC(c3ccccc3)CC2=O)c1 (centres undefined) ?
Tb MetRS inh: 0; AHR act: 1; bovine MsrA act: 6; m5-HT2A agonist: 17*; MsrA inhibitor: 0; AI-2 QS modul: 26; OPRM1 ag: -1; m5-HT2A ag conf: -6

What do the screens show for `CC(C)N1C(=O)C(=O)N(CC(=O)N2c3ccccc3NC(=O)CC2C)C1=O` (centres undefined)?
Tb MetRS inh: -1; bovine MsrA act: -7; m5-HT2A agonist: 1; MsrA inhibitor: -1

Results for CCCN(CCC)S(=O)(=O)c1ccc(C)cc1 ?
Tb MetRS inh: -1; AHR act: -3; bovine MsrA act: -2; m5-HT2A agonist: 1; MsrA inhibitor: -1; AI-2 QS modul: 6

How did O=C(c1cccs1)N1CCN(C(=O)c2cccs2)C1=S do in these assays?
Tb MetRS inh: 0; bovine MsrA act: -1; m5-HT2A agonist: 4; MsrA inhibitor: 2

What do the screens show for `Cc1ccc(S(=O)(=O)Nc2ccc(-c3csc(-c4ccccc4)n3)cc2)cc1`?
Tb MetRS inh: -1; AHR act: 4; bovine MsrA act: -6; m5-HT2A agonist: 9; MsrA inhibitor: 1; AI-2 QS modul: 22

What do the screens show for `COc1ccc(C(=O)NC2=NCCS2)cc1`?
Tb MetRS inh: -1; AHR act: 13; bovine MsrA act: -1; m5-HT2A agonist: -1; MsrA inhibitor: 3; AI-2 QS modul: -7

What do the screens show for `Nc1ccn([C@@H]2O[C@H](C(=O)N[C@H](Cc3ccccc3)C(=O)N3CCN(C(=O)N4CCOCC4)CC3)[C@@H](O)[C@H]2O)c(=O)n1`?
MsrA inhibitor: 1

How did FC(F)(F)Oc1ccc(Nc2nc(N3CCOCC3)nc(N3CCOCC3)n2)cc1 do in these assays?
Tb MetRS inh: 0; AHR act: 11; bovine MsrA act: -6; m5-HT2A agonist: 15*; MsrA inhibitor: 0; AI-2 QS modul: 0; OPRM1 ag: 0; m5-HT2A ag conf: -4

How did Cc1cnc(CN(C)C(=O)C2CCC(=O)N(CCc3ccccc3)C2)[nH]1 (centres undefined) do in these assays?
Tb MetRS inh: -2; AHR act: -2; bovine MsrA act: -13; m5-HT2A agonist: 20*; MsrA inhibitor: -1; AI-2 QS modul: -4; OPRM1 ag: -1; m5-HT2A ag conf: -3

Results for COc1cc(OC)cc(C(=O)c2c(C)c(C#N)c3ccccn23)c1 ?
Tb MetRS inh: 0; bovine MsrA act: -2; m5-HT2A agonist: 2; MsrA inhibitor: -1; AI-2 QS modul: 10
